Calls of active or inactive are those of the source. The rule behind the calls is not given here.
Assays:
[1] = tested on: NCI-H460; assay: Cytotoxicity against human NCI-H460 cells after 48 hrs by MTT assay; assay type: functional, cell-based; conditions: NCI-H460, 48 h
In short: (§1)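 Cells kept in RPMI-1640 with 10% FBS, seeded at 1.0 × 10^ cells per well and exposed to graded compound for 48 h at 37 °C in 5% CO2. MTT (5 mg/mL solution) was then added for 4 h, formazan dissolved in DMSO, and OD read at 570 nm. Tests were run in triplicate, and IC50 was derived from mean OD versus concentration curves.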

[2] = tested on: HepG2; assay: Cytotoxicity against human HepG2 cells after 48 hrs by MTT assay; assay type: functional, cell-based; conditions: HepG2, 48 h; in short: as §1
[3] = target: Nucleic Acid; assay: Binding affinity to G-quadruplex DNA Pu27 assessed as inhibition of hybridization with complementary strand after 3 mins by PCR-stop assay; assay type: nucleic-acid assay
In short: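 Taq polymerase-stop on Pu27 with its complementary strand, each oligomer 10 μM, in 1× PCR buffer with 0.16 mM dNTP, 2.5 U Taq and graded compound. Cycling was 94 °C 3 min, then 30 cycles of 94 °C 30 s, […] 30 s, 72 °C 30 s. Products were run on 15% nondenaturing PAGE in TBE and silver stained. IC50 was taken for inhibition of amplification.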

[4] = tested on: ECV-304; assay: Cytotoxicity against human ECV304 cells after 48 hrs by MTT assay; assay type: cell-based; conditions: ECV-304, 48 h; in short: as §1
[5] = target: Nucleic Acid; assay: Binding affinity to biotinylated-telomeric G-quadruplex DNA HTG21 by SPR assay; assay type: nucleic-acid assay
In short: (§2)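 SPR with biotinylated DNA captured to about 1000 RU in flow cells 1 and 2, the third left blank as reference. Running buffer was 50 mM Tris-HCl pH 7.2, 100 mM KCl. Ligand at 0.3125–10 μM was injected for 150 s association and 300 s dissociation at 25 °C, with 1 M NaCl regeneration. Blank-subtracted sensorgrams were fitted with a Langmuir kinetic model.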

[6] = tested on: Nucleic Acid; assay: Binding affinity to human telomeric G-quadruplex DNA F21T assessed as change in melting temperature at 1 uM by FRET-melting assay; assay type: nucleic-acid assay
In short: (§3)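 FRET melting of FAM/TAMRA-labelled oligonucleotides (FPu18T, F21T or duplex F10T), each 0.2 μM, with compound 1.0 μM in 10 mM Tris-HCl pH 7.2 containing KCl. For competition, excess ds26 duplex (3 or 10 μM) was added.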

[7] = target: Nucleic Acid; assay: Binding affinity to biotinylated-c-myc G-quadruplex DNA FPu18T by SPR assay; assay type: nucleic-acid assay; in short: as §2
[8] = tested on: Nucleic Acid; assay: Binding affinity to duplex DNA F10T assessed as change in melting temperature at 1 uM by FRET-melting assay; assay type: nucleic-acid assay; in short: as §3
[9] = tested on: Nucleic Acid; assay: Binding affinity to c-myc G-quadruplex DNA FPu18T assessed as change in melting temperature at 1 uM by FRET-melting assay in presence of excess duplex oligomer ds26; assay type: nucleic-acid assay; in short: as §3
[10] = tested on: HL-60; assay: Cytotoxicity against human HL60 cells after 48 hrs by MTT assay; assay type: functional, cell-based; conditions: HL-60, 48 h; in short: as §1
[11] = tested on: Nucleic Acid; assay: Binding affinity to c-myc G-quadruplex DNA FPu18T assessed as change in melting temperature at 1 uM by FRET-melting assay; assay type: nucleic-acid assay; in short: as §3
[12] = tested on: Nucleic Acid; assay: Binding affinity to biotinylated-duplex DNA at 20 uM by SPR assay; assay type: nucleic-acid assay
[13] = tested on: Nucleic Acid; assay: Binding affinity to biotinylated-c-myc G-quadruplex DNA FPu18T at 20 uM by SPR assay; assay type: nucleic-acid assay
[14] = tested on: Nucleic Acid; assay: Binding affinity to biotinylated-telomeric G-quadruplex DNA HTG21 at 20 uM by SPR assay; assay type: nucleic-acid assay
[15] = tested on: Nucleic Acid; assay: Binding affinity to c-myc G-quadruplex DNA FPu18T assessed as conformational changes at 25 uM by CD spectrophotometric analysis in absence of K+ ions; assay type: nucleic-acid assay
In short: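 CD spectra of Pu18 (5 μM) with ligand at 25 μM in 10 mM Tris-HCl pH 7.2 with no KCl. Samples were annealed from 95 °C and held at 4 °C for ≥6 h. Spectra were recorded over 220–450 nm with 1 nm bandwidth, averaging two scans.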

[16] = tested on: CA46; assay: Decrease in c-myc expression in promoter element P1 and P2-deficient human CA46 cells by RT-PCR analysis; assay type: functional, cell-based
In short: (§4)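 Ramos or CA46 cells were seeded at 100,000 per well and treated for 4 days with 1, 2.5, 5 or 10 μM compound or DMSO. Total RNA was extracted in Redzol and reverse-transcribed with oligo dT18 at 42 °C for 1 h. c-myc (91 bp) and β-actin (541 bp) were PCR-amplified and run on 1% agarose. Densitometry values were normalized to β-actin.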

[17] = tested on: Ramos; assay: Suppression of c-myc mRNA level in human Ramos cells expressing NHE III1 at 10 uM by RT-PCR analysis; assay type: functional, cell-based; in short: as §4
[18] = tested on: Nucleic Acid; assay: Binding affinity to c-myc G-quadruplex DNA FPu18T assessed as change in CD spectra at 25 uM by CD spectrophotometric analysis in presence of 100 mM K+ ions; assay type: nucleic-acid assay
In short: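 CD spectra of Pu18 (5 μM) with ligand at 25 μM in 10 mM Tris-HCl pH 7.2 plus 100 mM KCl. Samples were heated to 95 °C, slowly cooled and held at 4 °C for ≥6 h. Spectra were recorded over 220–450 nm with 1 nm bandwidth and 0.5 s per point, averaging two scans.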

[19] = tested on: Ramos; assay: Decrease in c-myc expression in human Ramos cells expressing NHE III1 at 2.5 uM by RT-PCR analysis; assay type: functional, cell-based; in short: as §4
[20] = tested on: Nucleic Acid; assay: Selectivity ratio of Kd for biotinylated-telomeric G-quadruplex DNA HTG21 to Kd for biotinylated-c-myc G-quadruplex DNA FPu18T; assay type: nucleic-acid assay; in short: as §2

IC50 [3] [µM] | Kd [5] [µM] | ΔTm [6] [°C] | Kd [7] [µM] | ΔTm [8] [°C] | Activity [9] | ΔTm [11] [°C] | Activity [12] | Activity [13] | Activity [14] | Activity [15] | Activity [18] | Ratio [20] | Compound | IC50 [1] [µM] | IC50 [2] [µM] | IC50 [4] [µM] | IC50 [10] [µM] | Activity [16] | Activity [17] | Activity [19]
> 20 | 8.07 | 4 | 1.46 | 0.1 | Active | 5.5 | inactive | – | – | – | – | – | O=C(CN1CCCCC1)Nc1cc(-n2cccn2)c2[nH]c3c(-n4cccn4)cc(NC(=O)CN4CCCCC4)cc3c2c1 | 3.3 | 5.6 | 27.3 | 2.4 | – | – | –
> 20 | – | 4.2 | – | 0.3 | Active | 7.3 | inactive | inactive | inactive | – | – | – | O=C(CCN1CCOCC1)Nc1cc(-n2cccn2)c2[nH]c3c(-n4cccn4)cc(NC(=O)CCN4CCOCC4)cc3c2c1 | 2.8 | 6.9 | 26.2 | 1.7 | – | – | –
5.2 | 2.97 | 6.3 | 0.694 | 0.3 | Active | 9.3 | inactive | – | – | – | – | – | O=C(CN1CCCC1)Nc1cc(-n2cccn2)c2[nH]c3c(-n4cccn4)cc(NC(=O)CN4CCCC4)cc3c2c1 | 2.7 | 2.7 | 22.2 | 1.9 | – | – | –
4.9 | 1.88 | 9.7 | 0.135 | 0.3 | Active | 12.1 | inactive | – | – | Active | Active | – | O=C(CCN1CCCCC1)Nc1cc(-n2cccn2)c2[nH]c3c(-n4cccn4)cc(NC(=O)CCN4CCCCC4)cc3c2c1 | 2.7 | 5.1 | 25 | 1.2 | inactive | Active | Active
3.6 | 2.64 | 10.7 | 0.131 | 0.5 | Active | 15.1 | inactive | – | – | – | Active | > 20 | O=C(CCN1CCCC1)Nc1cc(-n2cccn2)c2[nH]c3c(-n4cccn4)cc(NC(=O)CCN4CCCC4)cc3c2c1 | 3.5 | 4.2 | 25.2 | 2.2 | – | – | –
> 20 | 6.86 | 3.6 | 2.03 | 0.6 | Active | 7.4 | inactive | – | – | – | – | – | CCN(CC)CC(=O)Nc1cc(-n2cccn2)c2[nH]c3c(-n4cccn4)cc(NC(=O)CN(CC)CC)cc3c2c1 | 2.5 | 3 | 22.8 | 2 | – | – | –
6.3 | 2.59 | 11.9 | 0.233 | 0.3 | Active | 18.1 | inactive | – | – | – | Active | – | CCN(CC)CCC(=O)Nc1cc(-n2cccn2)c2[nH]c3c(-n4cccn4)cc(NC(=O)CCN(CC)CC)cc3c2c1 | 2.6 | 2.7 | 23.3 | 1.9 | – | – | –
> 20 | – | 1.2 | – | 0.2 | Active | 4.4 | inactive | inactive | inactive | – | – | – | O=C(CN1CCOCC1)Nc1cc(-n2cccn2)c2[nH]c3c(-n4cccn4)cc(NC(=O)CN4CCOCC4)cc3c2c1 | 3.9 | 6.1 | 29.3 | 3.9 | – | – | –

Reference: ChEMBL document CHEMBL2029283, “Disubstituted 1,8-dipyrazolcarbazole derivatives as a new type of c-myc G-quadruplex binding ligands” (Bioorg Med Chem, 2012)
